# Activity calls are given as the source filed them. The rule behind the calls is not given here.
# How the values were obtained:
# [1] = target: T1, Oxygen-insensitive NAD(P)H nitroreductase (Escherichia coli K-12, UniProt P38489); test: Substrate activity at Escherichia coli nitroreductase nfsB assessed as Kcat upto 1 mM using NADH as cofactor in sodium phosphate buffer at pH 7.5 incubated for 5 mins by RP-HPLC; type: ADME; details: pH 7.5, 5 min
# T1 sequence (P38489 whole entry): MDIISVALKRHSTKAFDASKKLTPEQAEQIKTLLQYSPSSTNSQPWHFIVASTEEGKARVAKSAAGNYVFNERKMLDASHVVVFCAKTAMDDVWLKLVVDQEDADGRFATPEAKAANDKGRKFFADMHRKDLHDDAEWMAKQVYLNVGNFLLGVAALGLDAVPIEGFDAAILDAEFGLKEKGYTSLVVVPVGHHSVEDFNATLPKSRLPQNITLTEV
# [2] = target: T2, Putative nitroreductase (Staphylococcus saprophyticus subsp. saprophyticus (strain ATCC 15305 / DSM20229 / NCIMB 8711 / NCTC 7292 / S-41), UniProt Q4A0P1); test: Substrate activity at Staphylococcus saprophyticus nitroreductase NtrB assessed as Kcat using NADPH as cofactor in Tris-Cl buffer at pH 7.5 incubated for 30 mins by HPLC analysis; type: ADME; details: pH 7.5, 0.5 h
# T2 sequence (Q4A0P1 whole entry): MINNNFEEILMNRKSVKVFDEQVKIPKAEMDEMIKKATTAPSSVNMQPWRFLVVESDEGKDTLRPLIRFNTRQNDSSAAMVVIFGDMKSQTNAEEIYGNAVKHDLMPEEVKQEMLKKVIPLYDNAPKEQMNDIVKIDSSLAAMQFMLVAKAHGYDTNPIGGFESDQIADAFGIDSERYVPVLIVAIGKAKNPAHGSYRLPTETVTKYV
# [3] = target: T1, Oxygen-insensitive NAD(P)H nitroreductase; test: Substrate activity at Escherichia coli nitroreductase nfsB assessed as ratio of Kcat/Km upto 1 mM using NADH as cofactor in sodium phosphate buffer at pH 7.5 incubated for 5 mins by RP-HPLC; type: ADME; details: pH 7.5, 5 min
# [4] = target: T2, Putative nitroreductase; test: Substrate activity at Staphylococcus saprophyticus nitroreductase NtrB assessed as ratio of Kcat/Km using NADPH as cofactor in Tris-Cl buffer at pH 7.5 incubated for 30 mins by HPLC analysis; type: ADME; details: pH 7.5, 0.5 h
# [5] = target: T1, Oxygen-insensitive NAD(P)H nitroreductase; test: Substrate activity at Escherichia coli nitroreductase nfsB assessed as ratio of Kcat/Km upto 1 mM using NADH as cofactor in sodium phosphate buffer at pH 7.5 incubated for 5 mins by RP-HPLC relative to CB1954/NfsB; type: ADME; details: pH 7.5, 5 min
# [6] = target: T2, Putative nitroreductase; test: Substrate activity at Staphylococcus saprophyticus nitroreductase NtrB assessed as ratio of Kcat/Km using NADPH as cofactor in Tris-Cl buffer at pH 7.5 incubated for 30 mins by HPLC analysis relative to CB1954/NfsB; type: ADME; details: pH 7.5, 0.5 h
# [7] = target: T2, Putative nitroreductase; test: Binding affinity to Staphylococcus saprophyticus nitroreductase NtrB
# [8] = target: T2, Putative nitroreductase; test: Substrate activity at Staphylococcus saprophyticus nitroreductase expressed in Escherichia coli BL21 (DE3) assessed as retention time by HPLC analysis; type: ADME
# [9] = target: T2, Putative nitroreductase; test: Substrate activity at Staphylococcus saprophyticus nitroreductase NtrB assessed as Kcat/Km using NADPH as cofactor in Tris-Cl buffer at pH 7.5 by HPLC analysis relative to CB1954/NfsB; type: ADME
# [10] = tested on: PC-3; test: Cytotoxicity against human PC3 cells […] Staphylococcus saprophyticus nitroreductase NtrB assessed as reduction in cell viability in presence of NADH as cofactor after 48 hrs by SRB assay; type: functional, cell-based; details: PC-3, 48 h
# Outline: (§1)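 Compounds were reduced outside the cells by purified His-tag (Ni column) Ssap-NtrB. The reaction mix held 600 µM NADH and compound (150, 39, 9 µM, or 180, 18, 1.8 nM) and was applied to PC-3 cells. Controls were compound alone in 25 mM Tris/HCl pH 7.5, and enzyme alone at 31 µg/mL. After 48 h, SRB absorbance was read at 492 nm and converted to % viability.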
# [11] = tested on: Hep 3B2; test: Cytotoxicity against human Hep3B cells assessed as cell viability at 9 to 150 uM after 24 hrs by MTT assay relative to control; type: functional
# Outline: (§2)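 Hep3B hepatoma, PC-3 prostate cancer and HUVEC (healthy control) cells were exposed to nitro compounds at 150, 75, 38, 19 and 9 µM for 24 h and 48 h. Viability was read by MTT assay, and IC50 values were derived from the growth inhibition curves.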
# [12] = tested on: Hep 3B2; test: Cytotoxicity against human Hep3B cells assessed as cell viability at 9 to 150 uM after 48 hrs by MTT assay relative to control; type: functional; outline: as §2
# [13] = tested on: PC-3; test: Cytotoxicity against human PC3 cells assessed as cell viability at 9 to 150 uM after 24 hrs by MTT assay relative to control; type: functional; outline: as §2
# [14] = tested on: PC-3; test: Cytotoxicity against human PC3 cells assessed as cell viability at 9 to 150 uM after 48 hrs by MTT assay relative to control; type: functional; outline: as §2
# [15] = Cytotoxicity against human HUVEC cells assessed as cell viability at 9 to 150 uM after 24 hrs by MTT assay relative to control; type: cell-based; details: read-out: Activity; outline: as §2
# [16] = Cytotoxicity against human HUVEC cells assessed as cell viability at 9 to 150 uM after 48 hrs by MTT assay relative to control; type: cell-based; details: read-out: Activity; outline: as §2
# [17] = tested on: PC-3; test: Cytotoxicity against human PC3 cells assessed as reduction in cell viability after 48 hrs by SRB assay; type: functional, cell-based; outline: as §1
# [18] = Substrate activity at Escherichia coli nitroreductase nfsA assessed as Kcat using NADPH as cofactor in Tris-Cl buffer at pH 7.5 by spectrophotometric method; type: ADME
# [19] = target: T1, Oxygen-insensitive NAD(P)H nitroreductase; test: Substrate activity at Escherichia coli nitroreductase nfsB assessed as Kcat using NADH as cofactor in Tris-Cl buffer at pH 7.5 by spectrophotometric method; type: ADME
# [20] = tested on: nitroreductase nfsA; test: Substrate activity at Escherichia coli nitroreductase nfsA assessed as Km using NADPH as cofactor in Tris-Cl buffer at pH 7.5 by spectrophotometry based Michaelis-Menten plot analysis; type: ADME; details: Escherichia coli nitroreductase nfsA enzyme
# [21] = target: T1, Oxygen-insensitive NAD(P)H nitroreductase; test: Substrate activity at Escherichia coli nitroreductase nfsB assessed as Km using NADH as cofactor in Tris-Cl buffer at pH 7.5 by spectrophotometric method based Michaelis-Menten plot analysis; type: ADME
# [22] = Substrate activity at Escherichia coli nitroreductase nfsA assessed as ratio of Kcat/Km using NADPH as cofactor in Tris-Cl buffer at pH 7.5 by spectrophotometry based Michaelis-Menten plot analysis; type: ADME
# [23] = target: T1, Oxygen-insensitive NAD(P)H nitroreductase; test: Substrate activity at Escherichia coli nitroreductase nfsB assessed as ratio of Kcat/Km using NADH as cofactor in Tris-Cl buffer at pH 7.5 by spectrophotometric method based Michaelis-Menten plot analysis; type: ADME
# [24] = target: T1, Oxygen-insensitive NAD(P)H nitroreductase; test: Substrate activity at Escherichia coli nitroreductase nfsB assessed as ratio of Kcat/Km using NADH as cofactor in Tris-Cl buffer at pH 7.5 by spectrophotometric method based Michaelis-Menten plot analysis relative to CB1954/NfsB; type: ADME
# [25] = Substrate activity at Escherichia coli nitroreductase nfsA assessed as ratio of Kcat/Km using NADPH as cofactor in Tris-Cl buffer at pH 7.5 by spectrophotometric method based Michaelis-Menten plot analysis relative to CB1954/NfsB
# [26] = tested on: PC-3; test: Cytotoxicity against human PC3 cells assessed as cell viability after 24 hrs by MTT assay; type: functional, cell-based; details: Homo sapiens, PC-3, 24 h; read-out: IC50; outline: as §2
# [27] = tested on: HUVEC; test: Cytotoxicity against human HUVEC cells assessed as cell viability after 24 hrs by MTT assay; type: cell-based; details: Homo sapiens, HUVEC; outline: as §2
# [28] = target: T2, Putative nitroreductase; test: Substrate activity at Staphylococcus saprophyticus nitroreductase NtrB assessed as enzyme specific activity using NADH as cofactor in Tris-Cl buffer at pH 7.5 by HPLC analysis; type: ADME
smiles,measurement,setting,value
NC(=O)c1cc(N(CCCl)CCCl)c([N+](=O)[O-])cc1[N+](=O)[O-],Kcat,[1],26.4 s⁻¹
same,Kcat,[2],0.8 s⁻¹
same,Kcat/Km,[3],10560 M⁻¹ s⁻¹
same,Kcat/Km,[4],9350 M⁻¹ s⁻¹
same,fold change (FC),[5],1.89
same,fold change (FC),[6],1.67
same,Ki,[7],7.28 µM
CC(C)Nc1ccc([N+](=O)[O-])cc1[N+](=O)[O-],Retention_time,[8],17.94 min
same,fold change (FC),[9],0.74
same,IC50,[10],9.77 µM
same,Activity,[11],>80%
same,Activity,[12],51 - 80%
same,Activity,[13],>80%
same,Activity,[14],>80%
same,"viability at 24 h, up to 150 µM",[15],> 80%
same,"viability at 48 h, up to 150 µM",[16],> 80%
same,Activity,[17],inactive
CS(=O)(=O)OCCN(CCBr)c1c(C(=O)NCCO)cc([N+](=O)[O-])cc1[N+](=O)[O-],Kcat,[18],12 s⁻¹
same,Kcat,[19],60 s⁻¹
same,Km,[20],100 µM
same,Km,[21],4500 µM
same,Kcat/Km,[22],120000 M⁻¹ s⁻¹
same,Kcat/Km,[23],13000 M⁻¹ s⁻¹
same,fold change (FC),[24],2.32
same,fold change (FC),[25],21.43
O=[N+]([O-])c1cc([N+](=O)[O-])c(Nc2ccc(Cl)cc2)cc1Nc1ccc(Cl)cc1,IC50,[26],150 µM
same,IC50,[27],86.5 µM
same,Retention_time,[8],35 min
same,Activity,[28],5.77 U/mg
same,Activity,[11],51 - 80%
same,Activity,[12],51 - 80%
same,Activity,[14],51 - 80%
same,"viability at 48 h, up to 150 µM",[16],51 to 80%
